# The list is not random: actives were taken first. Their share in the collection is about 1.2%.
# G6PDH counter – L. mesenteroides G6PDH inhibition counter-screen; inhibition, % at 5 µM; Purified L. mesenteroides G6PDH, diaphorase/resazurin coupled fluorescence, 45 min; hit rate 0.12% among 200,000; in the data active means inhibition above about 50%
# PfG6PD inh – PfG6PD (Plasmodium falciparum) enzyme inhibition; hit rate 0.78% among 350,000; PfGluPho enzyme, NADPH resazurin-diaphorase fluorescence; inhibition, % at 20 µM;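 active means inhibition reaching at least a set limit at 20 µM in the primary screen, cut at about 59% in these data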;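 further: 0% = DMSO wells with substrate and 100% = DMSO wells lacking glucose-6-phosphate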
# HKDC1 inhibitor – HKDC1 (human) hexokinase inhibition. Q2TB90. recombinant HKDC1, G6PDH/diaphorase resazurin coupled fluorescence. inhibition, % at 20 µM. hit rate 0.16% among 340,000;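 active means inhibition above about 35% when tested at 20 µM, limit read from the data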;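 further: plate controls were DMSO wells with enzyme for no effect and DMSO wells lacking enzyme for full effect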
#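 test system = in-house recombinant HK5 (HKDC1) enzyme | amount = HKDC1 at 5 µg/mL | control set = DMSO-enzyme wells negative, buffer-substituted wells positive | compound = one dose of 20 µM, 1% DMSO | schedule = reaction time 90 min, room temperature, protected from light | technique = resorufin fluorescence at 613 nm | reagent = glucose with 1 mM ATP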
# Diaph act CS – diaphorase activation or chemical reduction counter-screen; Diaphorase/resazurin coupled assay, resorufin fluorescence, 16 min; stronger effect = higher value; 1 = vehicle wells, 0 = NADH-free wells; activation factor at 20 µM; hit rate 0.005% among 190,000; AID 1229;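 active means diaphorase activity raised at least twofold by the compound at 20 µM; inactive means activation factor below 2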
#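 Material: purified diaphorase enzyme from Clostridium kluyveri; Also added: 0.114 mM NADH and 0.1 mM resazurin, final amounts; Doses: single compound dose of 20 µM, 1% DMSO final; Times: 16 min enzyme reaction, ambient temperature; Detection: resorufin fluorescence, excitation 544 nm, emission 590 nm; Measure: increased resorufin signal from activators or reducing compounds.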
# Diaph inh CS – inhibits diaphorase or chemically oxidizes, flagging diaphorase assay artifacts; diaphorase resazurin-to-resorufin fluorescence, NADH, 16 min; bacterial (C. kluyveri) enzyme, not human; inhibition, % at 20 µM; hit rate 0.69% among 190,000;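 active means primary screen inhibition at 20 µM above a set limit, cut at about 50% in these data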;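 further: plate controls were DMSO with full reaction for no effect and wells lacking NADH for full effect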
#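 Benchmarks: positive control wells lacking NADH, neutral wells with DMSO only. System: bacterial diaphorase enzyme (C. kluyveri). Input: 0.14 U/mL diaphorase, enzyme working solution. Detection: resorufin fluorescence, excitation 544 nm, emission 590 nm. Times: 16-min room-temperature incubation before reading.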
# PfGluPho conf – PfG6PD inhibition, single-dose confirmed | shares compounds with PfG6PD inh | recombinant PfGluPho, NADPH-diaphorase-resazurin fluorescence | inhibition, % at 20 µM | hit rate 34% among 2,400;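 active means inhibition of at least 50% at 20 µM in any single replicate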;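 further: 0% = DMSO with substrate and 100% = DMSO lacking glucose-6-phosphate substrate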
# Diaph ctr 10uM – counter-screen for P. falciparum G6PD inhibitors: diaphorase inhibitors, oxidizers. shares compounds with PfG6PD inh. diaphorase-coupled resazurin reduction, fluorescence, NADPH 10 uM. inhibition, % at 20 µM. hit rate 39% among 820;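 active means average inhibition reaching 50% or more with the compound at 20 µM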;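 further: resorufin red fluorescence formed as diaphorase reduces resazurin using NADPH; 0% = DMSO with enzyme and 100% = DMSO without enzyme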
# Diaph ctr 30uM – diaphorase inhibition or oxidation at 30 uM NADPH; shares compounds with PfG6PD inh; Diaphorase/resazurin coupled assay, resorufin fluorescence; inhibition, % at 20 µM; hit rate 29% among 820;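 active means inhibition averaging 50% or more, tested at 20 µM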;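 further: 0% = DMSO with enzyme and 100% = DMSO wells lacking diaphorase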
# The depositor's hits bear a star; . = no result given.
SMILES,G6PDH counter,PfG6PD inh,HKDC1 inhibitor,Diaph act CS,Diaph inh CS,PfGluPho conf,others
CC1(CCc2ccccc2)NC(=O)N(CC(=O)Nc2c(F)cccc2F)C1=O (stereo unspecified),.,-4,-4,.,.,.,
CC(C)C(C(=O)O)N1CCS(=O)(=O)CC1 (stereo unspecified),2,-1,-4,0.9,9,.,
CCOC(=O)Cc1cc(=O)n2[nH]c(C(C)(C)C)cc2n1,.,78*,-1,.,.,76*,Diaph ctr 10uM=64*;Diaph ctr 30uM=46
O=C(O)c1cc2ccccc2cc1Nc1ccccc1,.,-26,-3,.,.,.,
CC(=O)Nc1ccc(C(=O)Nc2nc(-c3cccnc3)cs2)cc1,1,60*,-1,1,-2,2,
OCCSc1nc(N2CCOCC2)nc(N2CCOCC2)n1,2,2,-1,0.9,10,.,
COc1ccccc1N(CC(=O)N/N=C/c1ccc(SC)cc1)S(C)(=O)=O,3,-16,15,0.9,14,.,
COc1ccc(C[C@H]2c3cc(O)c(OC)cc3CC[N+]2(C)[O-])cc1O (stereo partly specified),.,19,4,.,.,.,
COc1ccccc1Cn1c(/C=C/c2ccccc2)nc2ccccc21,0,67*,3,0.9,10,3,
CCN(C(=O)COC(=O)CSc1ccc([N+](=O)[O-])cc1)C1CCS(=O)(=O)C1 (stereo unspecified),.,60*,0,.,.,1,
CCN(C(=O)COC(=O)c1c(-c2ccccc2)noc1C)c1c(N)n(Cc2ccccc2)c(=O)[nH]c1=O,.,-8,1,.,.,.,
O=C(CSc1nc2ccc(Cl)cc2[nH]1)Nc1ccc2[nH]c(=O)[nH]c2c1,.,60*,23,.,.,24,
COC(=O)c1ccc(Cl)c(NC(=O)CN(c2ccccc2)S(=O)(=O)c2ccc(OC)cc2)c1,-20,76*,-3,0.8,21,-18,
COc1cccc(NC(=O)CN(C)C(=O)C2CC(=O)N(CCc3ccc(OC)c(OC)c3)C2)c1 (stereo unspecified),.,7,5,.,.,.,
CCN(CC)C(=S)SSC(=S)N(CC)CC,20,66*,-19,1.1,-5,49*,Diaph ctr 10uM=-22;Diaph ctr 30uM=-11
Cc1ccc(N)cc1O,.,65*,18,.,.,37,
COc1cccc(/C=N/N2CCOCC2)c1O,2,11,-9,0.8,20,.,
Cc1cc2ncn(/N=C/c3ccc(-c4ccccc4)o3)c2cc1C,5,73*,7,1,1,-23,
CCOC(=O)c1nc2sc(C)c(C)c2c(=O)[nH]1,5,22,-4,0.9,6,.,
CCOC(=O)c1cnc2ccc(OCC)cc2c1NCc1ccccc1,-21,66*,1,1,0,-7,
COc1ccc(Br)cc1CNc1ccc(O)cc1,19,68*,13,0.7,29,38,
Oc1ccc(C=Nc2cccc3ncccc23)c(O)c1,-40,16,18,0.5,45,.,
O=C(O)c1ccc2cccc(O)c2n1,.,66*,13,.,.,32,
COc1ccccc1NS(=O)(=O)c1cc(NC(=O)C2CCC2)ccc1N1CCCCC1,.,60*,-3,.,.,27,
NS(=O)(=O)c1ccc(O)c(NC(=O)c2ccc([N+](=O)[O-])o2)c1,.,78*,-10,.,.,14,
COc1ccc(OCC(=O)Nn2c(-c3ccc(OC)cc3)nc3ccccc3c2=O)cc1,9,-15,-4,1,-4,.,
O=C(Cn1ccc(=O)[nH]c1=O)c1ccc([N+](=O)[O-])o1,.,59*,.,.,.,33,
CCn1c(N)c(C(=O)NCc2ccc3c(c2)OCO3)sc1=S,2,74*,-1,0.9,13,33,
O=C(/C=C\c1ccc(-c2ccccc2)o1)c1ccccc1,-13,74*,12,0.8,17,-8,
Cc1ccc(C)c(NC(=O)COC(=O)COc2cccc3c2OC(C)(C)C3)c1,.,-6,-2,.,.,.,

# Screening data as filed in PubChem.
